Reference: ChEMBL document CHEMBL3739355, “Design, synthesis and evaluation of bitopic arylpiperazinephenyl-1,2,4-oxadiazoles as preferential dopamine D3 receptor ligands” (Bioorg Med Chem, 2016)
Where “and” joins values, the source holds several entries; their conditions need not be identical. Identical values can stand only once.

What was measured:
D(2) dopamine receptor [1] = target: T1, D(2) dopamine receptor (Homo sapiens, UniProt P14416); assay: Displacement of [3H]-sulpiride from human dopamine D2 receptor expressed in HEK293 cells at 1 uM after 150 mins by liquid scintillation counting; format: cell-based
Outline: (§1)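 Transiently PEI-transfected HEK293 cells expressing human D2R or D3R, serum-free, rinsed ice-cold. Each ligand at a single concentration competed at 4 °C for 150 min with [³H]-sulpiride: 2.2 nM for D2R, 4.4 nM for D3R. Unbound label removed by three washes in ice-cold MEM/10 mM HEPES pH 7.4. Cells were lysed in 1% SDS and bound radioactivity read by liquid scintillation.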

D(3) dopamine receptor [2] = target: T2, D(3) dopamine receptor (Homo sapiens, UniProt P35462); assay: Displacement of [3H]-sulpiride from human dopamine D3 receptor expressed in HEK293 cells at 1 uM after 150 mins by liquid scintillation counting; format: cell-based; outline: as §1
D(3) dopamine receptor [3] = target: T2, D(3) dopamine receptor; assay: Displacement of [3H]-sulpiride from human dopamine D3 receptor expressed in HEK293 cells at 0.1 uM after 150 mins by liquid scintillation counting; format: cell-based; outline: as §1
D(2) dopamine receptor [4] = target: T1, D(2) dopamine receptor; assay: Displacement of [3H]-sulpiride from human dopamine D2 receptor expressed in HEK293 cells at 0.1 uM after 150 mins by liquid scintillation counting; format: cell-based; outline: as §1
D(3) dopamine receptor [5] = target: T2, D(3) dopamine receptor; assay: Displacement of [3H]-sulpiride from human dopamine D3 receptor expressed in HEK293 cells after 150 mins by liquid scintillation counting; format: cell-based
Homo sapiens = organism: Homo sapiens; assay: Selectivity ratio of Ki for human dopamine D2 receptor to Ki for human dopamine D3 receptor
D(2) dopamine receptor [6] = target: T1, D(2) dopamine receptor; assay: Displacement of [3H]-sulpiride from human dopamine D2 receptor expressed in HEK293 cells after 150 mins by liquid scintillation counting; format: cell-based
Outline: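 HEK293 cells grown in MEM with 10% FBS and penicillin/streptomycin, PEI-transfected with human D2R plasmid (medium changed at 4 h, grown 24 h), then seeded and cultured overnight. Rinsed with ice-cold serum-free MEM, incubated with 2.2 nM [³H]-sulpiride plus varying ligand concentrations at 4 °C for 150 min. Washed three times in ice-cold MEM/10 mM HEPES pH 7.4, lysed in 1% SDS, scintillation counted. IC50 came from nonlinear regression curve fits.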

T2 sequence (P35462 whole entry): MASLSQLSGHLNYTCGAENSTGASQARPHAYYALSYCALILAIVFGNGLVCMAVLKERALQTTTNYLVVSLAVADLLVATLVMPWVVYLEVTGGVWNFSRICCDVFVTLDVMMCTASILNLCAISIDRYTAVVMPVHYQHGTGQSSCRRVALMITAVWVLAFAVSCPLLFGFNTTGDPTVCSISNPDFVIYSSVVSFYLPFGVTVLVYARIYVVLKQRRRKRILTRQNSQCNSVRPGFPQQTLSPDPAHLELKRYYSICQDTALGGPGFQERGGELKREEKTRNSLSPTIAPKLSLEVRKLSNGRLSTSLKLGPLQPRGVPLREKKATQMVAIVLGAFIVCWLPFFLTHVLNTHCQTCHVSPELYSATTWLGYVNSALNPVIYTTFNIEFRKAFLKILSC
T1 sequence (P14416 whole entry): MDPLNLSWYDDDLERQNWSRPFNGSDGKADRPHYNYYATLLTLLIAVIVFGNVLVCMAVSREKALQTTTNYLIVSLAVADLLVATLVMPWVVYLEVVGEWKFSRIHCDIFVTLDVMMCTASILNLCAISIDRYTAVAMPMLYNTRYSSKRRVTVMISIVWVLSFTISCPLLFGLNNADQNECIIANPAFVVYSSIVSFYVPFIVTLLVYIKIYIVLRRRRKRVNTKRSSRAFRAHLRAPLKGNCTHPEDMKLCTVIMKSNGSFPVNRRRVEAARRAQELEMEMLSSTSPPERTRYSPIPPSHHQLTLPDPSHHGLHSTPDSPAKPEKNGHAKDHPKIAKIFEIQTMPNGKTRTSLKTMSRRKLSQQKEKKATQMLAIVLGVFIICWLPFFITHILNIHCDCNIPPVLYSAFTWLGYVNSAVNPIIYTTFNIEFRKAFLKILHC

| Structure (SMILES) | inhibition (D(3) dopamine receptor [3]) | inhibition (D(2) dopamine receptor [4]) | also measured |
| --- | --- | --- | --- |
| CCCN(CCCCN1CCN(c2ccccc2F)CC1)c1noc(-c2ccccc2)n1 | – | – | inhibition (D(2) dopamine receptor [1]): 10.6%; inhibition (D(3) dopamine receptor [2]): 3.2% |
| Fc1ccccc1N1CCN(CCCCNc2noc(-c3ccccc3)n2)CC1 | 50.7% | 69.8% | – |
| Clc1ccc(N2CCN(CCCCNc3noc(-c4ccccc4)n3)CC2)cc1 | – | -2.6% and 8.3% | Ki (D(3) dopamine receptor [5]): 270 nM; Ratio Ki (Homo sapiens): 297; Ki (D(2) dopamine receptor [6]): 79600 nM |
| Clc1ccc(-c2nc(NCCCCN3CCN(c4ccc(Cl)cc4Cl)CC3)no2)cc1 | 33.8% and 16.6% | 15.2% and 40% | – |
| CCCN(CCCCN1CCN(c2cccc(C(F)(F)F)c2)CC1)c1noc(-c2ccccc2)n1 | – | – | inhibition (D(2) dopamine receptor [1]): 17.8%; inhibition (D(3) dopamine receptor [2]): 9.7% |
| O=C(NCCCCN1CCN(c2ccc(Cl)cc2Cl)CC1)c1cc2ccccc2[nH]1 | – | – | Ki (D(2) dopamine receptor [6]): > 23900 nM |
| Clc1cccc(-c2nc(NCCCCN3CCN(c4ccc(Cl)cc4Cl)CC3)no2)c1 | 37% and 41.5% | 28.3% and 40.4% | – |
| CCCN(CCCCN1CCN(c2ccc(Cl)cc2Cl)CC1)c1noc(-c2ccccc2)n1 | – | – | inhibition (D(2) dopamine receptor [1]): -0.6%; inhibition (D(3) dopamine receptor [2]): 15.1% |
| Clc1ccc(N2CCN(CCCCNc3noc(-c4ccccn4)n3)CC2)c(Cl)c1 | 9.5% and 14.8% | 7.8% and 17.9% | – |
| Clc1ccc(N2CCN(CCCCNc3noc(-c4ccc(Br)cc4)n3)CC2)c(Cl)c1 | 14.2% | 12.7% | – |
| Clc1ccc(N2CCN(CCCCNc3noc(-c4ccccc4)n3)CC2)c(Cl)c1 [listing 1 of 3 here] | – | – | Ki (D(3) dopamine receptor [5]): 290 nM; Ki (D(2) dopamine receptor [6]): 1290 nM |
| Clc1ccc(N2CCN(CCCCNc3noc(-c4ccccc4)n3)CC2)c(Cl)c1 [listing 2 of 3 here] | – | – | Ratio Ki (Homo sapiens): 7.7 and 4.4 |
| Clc1ccc(N2CCN(CCCCNc3noc(-c4ccccc4)n3)CC2)c(Cl)c1 [listing 3 of 3 here] | – | – | Ki (D(3) dopamine receptor [5]): 810 nM; Ki (D(2) dopamine receptor [6]): 6230 nM |
| CCCN(CCCCN1CCN(c2cccc(Cl)c2Cl)CC1)c1noc(-c2ccccc2)n1 | – | – | inhibition (D(2) dopamine receptor [1]): 50.1%; inhibition (D(3) dopamine receptor [2]): 22.1% |

Further lines, with some results ahead:

| inhibition (D(3) dopamine receptor [3]) | inhibition (D(2) dopamine receptor [4]) | Structure (SMILES) | also measured |
| --- | --- | --- | --- |
| 36.6% and 11.8% | 8.8% and 22.8% | N#Cc1ccc(-c2nc(NCCCCN3CCN(c4ccc(Cl)cc4Cl)CC3)no2)cc1 | – |
| 35.3% | 19.8% | FC(F)(F)c1cccc(N2CCN(CCCCNc3noc(-c4ccccc4)n3)CC2)c1 | – |
| 4.2% and 7.7% | 5.6% and 5.4% | COc1ccccc1-c1nc(NCCCCN2CCN(c3ccc(Cl)cc3Cl)CC2)no1 | – |
